We go through 15 molecules from ChEMBL document CHEMBL4321835, “Could Dissecting the Molecular Framework of β-Lactam Integrin Ligands Enhance Selectivity?” (J Med Chem, 2019).

The target in assay [1] is T1, Integrin alpha-V/beta-3 (Homo sapiens, UniProt P05106+P06756). Put plainly: Agonist activity at alphaVbeta3 integrin receptor in human SK-MEL-24 cells assessed as increase in fibronectin-induced cell adhesion pre-incubated for 30 mins. The format is cell-based. In outline:
(§1)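 Integrin-mediated adhesion. αvβ3: SK-MEL-24 cells adhering to FN. α5β1: K562 cells adhering to FN. α4β1: Jurkat E6.1 cells adhering to VCAM-1. Values are mean ± SD, n=3.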

Assay [2] addresses T2, Integrin alpha-5/beta-1 (Homo sapiens, UniProt P05556+P08648). Put plainly: Agonist activity at alpha5beta1 integrin receptor in human K562 cells assessed as increase in fibronectin-induced cell adhesion pre-incubated for 30 mins. Type of assay: cell-based. Summed up: as §1
Assay [3] addresses T3, Integrin alpha-4/beta-1 (Homo sapiens, UniProt P05556+P13612). Put plainly: Agonist activity at alpha4beta1 integrin receptor in human Jurkat E6.1 cells assessed as increase in VCAM1-induced cell adhesion pre-incubated for 30 mins. The format is cell-based. Summed up:
as §1

Assay [4] deals with T3, Integrin alpha-4/beta-1. Put plainly: Binding affinity to alpha4beta1 integrin receptor (unknown origin) incubated for 1 hr by scintillation proximity binding assay. The format is protein-complex assay. Summed up:
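Scintillation proximity binding assay for α4β1, giving IC50. Mean ± SEM, n=3.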
For orientation: In a scintillation proximity assay essentially only radioactivity close to the scintillant gives light.

The target of assay [5] is T1, Integrin alpha-V/beta-3. Put plainly: Binding affinity to alphaVbeta3 integrin receptor (unknown origin) incubated fro 30 mins by competitive solid-phase binding assay. Type of assay: protein-complex assay. In outline:
(§2)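 Competitive solid-phase binding assay using FN for αvβ3 and α5β1, giving IC50. Mean ± SEM, n=3.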

Assay [6] concerns the target T2, Integrin alpha-5/beta-1. Put plainly: Binding affinity to alpha5beta1 integrin receptor (unknown origin) incubated fro 30 mins by competitive solid-phase binding assay. Type of assay: protein-complex assay. In outline: as §2
Assay [7] has as its target T3, Integrin alpha-4/beta-1. Put plainly: Agonist activity at alpha4beta1 integrin receptor in human Jurkat E6.1 cells assessed as increase in VCAM1-induced cell adhesion at 10 ug/ml pre-incubated for 30 mins in presence of 10 ug/ml neutralizing antibody to alpha4 integrin subunit. Type of assay: cell-based.
The target in assay [8] is T3, Integrin alpha-4/beta-1. Put plainly: Agonist activity at alpha4beta1 integrin receptor in human Jurkat E6.1 cells assessed as induction of ERK1/2 phosphorylation incubated for 1 hr by Western blot analysis. The format is cell-based. Summed up:
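Jurkat cells (α4β1) were treated across a concentration range with VCAM-1 as positive control. ERK1/2 phosphorylation was quantified by band densitometry against vehicle. Mean ± SEM, n=5; Newman-Keuls test after ANOVA.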
A general note: A western blot detects proteins with antibodies after separation by electrophoresis.

In assay [9] the target is T1, Integrin alpha-V/beta-3. Put plainly: Activity at alphaVbeta3 integrin receptor in human SK-MEL-24 cells assessed as effect on fibronectin-induced cell adhesion pre-incubated for 30 mins. Type of assay: cell-based. Summed up: as §1
Assay [10] has as its target T2, Integrin alpha-5/beta-1. Put plainly: Activity at alpha5beta1 integrin receptor in human K562 cells assessed as effect on fibronectin-induced cell adhesion pre-incubated for 30 mins. The format is cell-based. In outline: as §1
For assay [11], the target named is T3, Integrin alpha-4/beta-1. Put plainly: Activity at alpha4beta1 integrin receptor in human Jurkat E6.1 cells assessed as effect on VCAM1-induced cell adhesion pre-incubated for 30 mins. Type of assay: cell-based. Summed up:
as §1

In assay [12] the target is T2, Integrin alpha-5/beta-1. Put plainly: Antagonist activity at alpha5beta1 integrin receptor in human K562 cells assessed as reduction in fibronectin-induced cell adhesion pre-incubated for 30 mins. Type of assay: cell-based. Summed up:
as §1

Assay [13] concerns the target T1, Integrin alpha-V/beta-3. Put plainly: Agonist activity at alphaVbeta3 integrin receptor in human Saos-2 cells assessed as increase in fibronectin-induced cell adhesion pre-incubated for 30 mins. Type of assay: cell-based.
Assay [14] has as its target T1, Integrin alpha-V/beta-3. Put plainly: Agonist activity at alphaVbeta3 integrin receptor in human SK-MEL-24 cells assessed as increase in cell adhesion to wells coated with compound by passive absorption in absence of fibronectin. The format is cell-based. In outline:
(§3)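 Compounds were coated onto wells by passive absorption, with no FN present. Adhesion of SK-MEL-24 or Saos-2 cells was compared with BSA-coated wells. Mean ± SEM from three independent experiments run in quadruplicate; Newman-Keuls test after ANOVA.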

In assay [15] the target is T1, Integrin alpha-V/beta-3. Put plainly: Agonist activity at alphaVbeta3 integrin receptor in human Saos-2 cells assessed as increase in cell adhesion to wells coated with compound by passive absorption in absence of fibronectin. Type of assay: cell-based. Summed up: as §3
Assay [16] deals with T1, Integrin alpha-V/beta-3. Put plainly: Agonist activity at alphaVbeta3 integrin receptor in human SK-MEL-24 cells assessed as increase in fibronectin-induced cell adhesion at 10 ug/ml added 10 mins after pre-incubation with neutralizing antibody to integrin alphaV-subunit. Type of assay: cell-based. In outline: (§4)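 Neutralizing antibody against the αv subunit was added to SK-MEL-24 or Saos-2 cells 10 min before the compounds (10 μg/mL). Adhesion was then measured.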

Assay [17] concerns the target T1, Integrin alpha-V/beta-3. Put plainly: Agonist activity at alphaVbeta3 integrin receptor in human Saos-2 cells assessed as increase in fibronectin-induced cell adhesion at 10 ug/ml added 10 mins after pre-incubation with neutralizing antibody to integrin alphaV-subunit. The format is cell-based. In outline:
as §4

The target of assay [18] is T1, Integrin alpha-V/beta-3. Put plainly: Agonist activity at alphaVbeta3 integrin receptor (unknown origin) expressed in HEK293 cells assessed as induction of ERK1/2 phosphorylation at 1 nM to 100 nM incubated for 1 hr by Western blot analysis. Type of assay: cell-based. In outline: (§5)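 HEK293 cells were transfected with plasmids coding αv and β3 subunits; untransfected HEK293 served as negative control and FN as positive control. ERK1/2 phosphorylation was quantified by band densitometry against vehicle. Mean ± SEM, n=5; Newman-Keuls test after ANOVA.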

Assay [19] concerns the target Mitogen-activated protein kinase; ERK1/ERK2 (Homo sapiens) (UniProt P27361+P28482). Put plainly: Activation of ERK1/2 phosphorylation in HEK293 cells at 1 nM to 100 nM incubated for 1 hr by Western blot analysis. The format is cell-based. In outline:
as §5

Assay [20] deals with T2, Integrin alpha-5/beta-1. Put plainly: Antagonist activity at alpha5beta1 integrin receptor in human K562 cells assessed as reduction in fibronection-induced ERK1/2 phosphorylation at 1 nM to 100 nM pre-incubated for 1 hr before fibronectin stimulation for 1 hr by Western blot analysis. Type of assay: cell-based. Summed up: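 K562 cells (α5β1) were treated with compound and stimulated with FN. FN-induced ERK1/2 phosphorylation was quantified by band densitometry against vehicle and FN. Mean ± SEM, n=5; Newman-Keuls test after ANOVA.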

The source made the active and inactive calls. No cut-off for these calls is given here.

By EC50 is commonly meant the midpoint of the concentration-response curve. One may read the IC50 as the concentration that inhibits the measured activity by half. Consider `Cc1ccccc1NC(=O)N1CCC[C@H]1C(=O)O`, for which the EC50 on Integrin alpha-V/beta-3 [1] came to 2880 nM; on Integrin alpha-5/beta-1 [2], 140 nM; at Integrin alpha-4/beta-1 [3], 10 nM. The IC50 on Integrin alpha-4/beta-1 [4] was 18.9 nM; on Integrin alpha-V/beta-3 [5], > 1000 nM; on Integrin alpha-5/beta-1 [6], 136 nM. The result at Integrin alpha-4/beta-1 [7] was inactive. Further, the Activity entry on Integrin alpha-4/beta-1 [8] is “Dose-dependent effect”.

In the case of `Cc1ccccc1NC(=O)N1C(=O)C[C@@H]1C(=O)O`, the Activity on Integrin alpha-V/beta-3 [9], at Integrin alpha-5/beta-1 [10] and on Integrin alpha-4/beta-1 [11] was > 5 µM throughout.

With `O=C(O)CC1CC(=O)N1` (stereo not given), the Activity at Integrin alpha-4/beta-1 [11] was > 5 µM.

With `Cc1ccccc1C(=O)N1C(=O)CC1CC(=O)O` (stereo not given), the Activity on Integrin alpha-V/beta-3 [9] and on Integrin alpha-4/beta-1 [11] was > 5 µM in each case. Also, the IC50 was 419 nM at Integrin alpha-5/beta-1 [12], > 1000 nM on Integrin alpha-4/beta-1 [4], > 1000 nM at Integrin alpha-V/beta-3 [5] and 409 nM on Integrin alpha-5/beta-1 [6].

With `Cc1ccccc1NC(=O)N1CCC1=O`, the Activity at Integrin alpha-V/beta-3 [9] and at Integrin alpha-5/beta-1 [10] was > 5 µM each time. At Integrin alpha-4/beta-1 [3], the EC50 was 976 nM.

For the molecule `Cc1ccccc1NC(=O)N1C(=O)C[C@@H]1C(=O)NCCC(=O)O`, the Activity on Integrin alpha-V/beta-3 [9] and at Integrin alpha-4/beta-1 [11] was > 5 µM throughout. The IC50 is 96.9 nM on Integrin alpha-5/beta-1 [12], > 1000 nM at Integrin alpha-4/beta-1 [4], > 1000 nM on Integrin alpha-V/beta-3 [5] and 11.9 nM at Integrin alpha-5/beta-1 [6].

`NCc1ccc(NC(=O)N2C(=O)C[C@H]2C(=O)O)cc1`: the Activity on Integrin alpha-V/beta-3 [9] and at Integrin alpha-4/beta-1 [11] was > 5 µM in each case.

Take `NCc1ccc(NC(=O)N2C(=O)C[C@@H]2C(=O)O)cc1`: the Activity on Integrin alpha-V/beta-3 [9], on Integrin alpha-5/beta-1 [10] and on Integrin alpha-4/beta-1 [11] was > 5 µM throughout.

As to `Cc1ccccc1NC(=O)NCCC(=O)O`, the values for the concentration for a half-maximal effect (EC50) at Integrin alpha-V/beta-3 [1] and on Integrin alpha-V/beta-3 [13] were 29.9 nM and 984 nM, respectively. Moreover, the Activity at Integrin alpha-5/beta-1 [10] and at Integrin alpha-4/beta-1 [11] was > 5 µM each time. In addition, the IC50 at Integrin alpha-4/beta-1 [4] was > 1000 nM; at Integrin alpha-V/beta-3 [5], 9.5 nM; at Integrin alpha-5/beta-1 [6], > 1000 nM. Also, the result on Integrin alpha-V/beta-3 [14], on Integrin alpha-V/beta-3 [15] and at Integrin alpha-V/beta-3 [18] was Active. Further, the outcome (on Integrin alpha-V/beta-3 [16]; at Integrin alpha-V/beta-3 [17]; in assay [19]) was inactive.

Consider `O=C(O)/C=C1/CC(=O)N1`, for which the results for the EC50 at Integrin alpha-V/beta-3 [1], on Integrin alpha-4/beta-1 [3] and at Integrin alpha-V/beta-3 [13] were 75.6 nM, 255 nM and 154 nM, respectively. Besides, the Activity on Integrin alpha-5/beta-1 [10] was > 5 µM. The concentration for half-maximal inhibition (IC50) is 294 nM on Integrin alpha-4/beta-1 [4], 29 nM at Integrin alpha-V/beta-3 [5] and > 1000 nM on Integrin alpha-5/beta-1 [6]. Besides, the result on Integrin alpha-V/beta-3 [14], on Integrin alpha-V/beta-3 [15] and on Integrin alpha-V/beta-3 [18] was Active. Besides, the outcome (on Integrin alpha-V/beta-3 [16]; at Integrin alpha-V/beta-3 [17]; in [19]) was inactive.

For the molecule `Cc1ccccc1NC(=O)N1C(=O)CC1CC(=O)O` (stereo not given), the Activity at Integrin alpha-V/beta-3 [9] and on Integrin alpha-5/beta-1 [10] was > 5 µM each time.

In the case of `Cc1ccccc1NC(=O)NCC(=O)O`, the EC50 is 84.8 nM at Integrin alpha-V/beta-3 [1] and 299 nM at Integrin alpha-V/beta-3 [13]. For the same molecule, the half-maximal inhibitory concentration (IC50) at Integrin alpha-5/beta-1 [12] is 3510 nM; on Integrin alpha-4/beta-1 [4], > 1000 nM; at Integrin alpha-V/beta-3 [5], 3.4 nM; at Integrin alpha-5/beta-1 [6] it was > 1000 nM. The Activity at Integrin alpha-4/beta-1 [11] is > 5 µM. The result on Integrin alpha-V/beta-3 [14], on Integrin alpha-V/beta-3 [15] and at Integrin alpha-V/beta-3 [18] was Active. The result (on Integrin alpha-V/beta-3 [16]; on Integrin alpha-V/beta-3 [17]; in assay [19]) was inactive.

On to `Cc1ccccc1C(=O)N1C(=O)C[C@H]1C(=O)O`, for which the Activity at Integrin alpha-V/beta-3 [9] and on Integrin alpha-4/beta-1 [11] was > 5 µM in each case. In addition, the IC50 is 41.5 nM at Integrin alpha-5/beta-1 [12], > 1000 nM on Integrin alpha-4/beta-1 [4], > 1000 nM on Integrin alpha-V/beta-3 [5] and 59.3 nM at Integrin alpha-5/beta-1 [6]. Also, the inhibition result at Integrin alpha-5/beta-1 [20] was “Active”.

With `Cc1ccccc1NC(=O)N1C(=O)CC1CC(=O)NCC(=O)O` (stereo not given), the Activity at Integrin alpha-V/beta-3 [9] and at Integrin alpha-4/beta-1 [11] was > 5 µM throughout.

Take `O=C(O)CNC(=O)CC1CC(=O)N1` (stereo not given): the Activity at Integrin alpha-V/beta-3 [9] and at Integrin alpha-4/beta-1 [11] was > 5 µM each time. In addition, the concentration for half-maximal inhibition (IC50) on Integrin alpha-5/beta-1 [12] is 1110 nM.
